# Experimental data collected from several papers.
# Each line is one published result; the experiments were not run side by side.
# Route: oral
SMILES,species,sample,dose,bioavailability
N#C[C@@]1(c2ccc3c(N)ncnn23)O[C@H](CO)[C@@H](O)[C@H]1O,dog,plasma,5 mg/kg,92%
O=C(NCCN1CCCC1)c1cc(-c2ccc(CN3CCOCC3)cc2)nc2ccc(F)cc12,male beagle dog,blood,3 mg/kg,46%
CC#Cc1cncc(-c2ccc3c(c2)[C@@]2(N=C(C)C(N)=N2)[C@]2(CC[C@H](OC)CC2)C3)c1,male beagle dog,plasma,3 µmol/kg,80%
Oc1c(-n2ccnn2)cnn1-c1cc(N2CCOCC2)ncn1,female dog,plasma,1.5 mg/kg,71%
Cc1cc(Nc2ccc(S(F)(F)(F)(F)F)cc2)n2nc(C(C)(F)F)nc2n1,male beagle dog,plasma,,~20%
C=CC(=O)Nc1cc(Nc2nccc(Nc3cc(Cl)c(F)cc3C(C)(C)O)n2)c(OC)cc1N1CC[C@@H](N(C)C)C1,beagle dog,plasma,1 mg/kg,48.8%
C#Cc1cnc2nc(O)n(C(CC)CC)c2n1,male beagle dog,plasma,1 mg/kg,> 90%
Fc1ccc(Nc2n[nH]c3cccnc23)cc1Cl,dog,plasma,,36%
COc1ccc2c(c1OCc1ccccc1)C[C@@H](C(=O)O)N(C(=O)C(c1ccccc1)c1ccccc1)C2,male beagle dog,plasma,3 mg/kg,39%
